Measurements reported in ChEMBL document CHEMBL2413010, “Design and synthesis of 2-phenyl-1,4-dioxa-spiro[4.5]deca-6,9-dien-8-ones as potential anticancer agents starting from cytotoxic spiromamakone A” (Eur J Med Chem, 2013).
pIC50: −log10 of the molar value.

What follows are molecules tested on HeLa (assay: Ratio of spiromamakone A IC50 to compound IC50 for human HeLa cells assessed as cell survival after 48 hrs by WST-8 method). Settings: not given.
Format: functional
For `O=C1C=C[C@@]2(C=C1Cl)OC[C@@H](c1ccc(I)cc1)O2` (mixture of isomers), the “Ratio IC50” value was 15.

What follows are molecules tested on HeLa (assay: Cytotoxicity against human HeLa cells assessed as cell survival after 48 hrs by WST-8 method). Settings: Homo sapiens, HeLa, 48 h.
Format: functional, cell-based
Procedure, shortened: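 HeLa cells grown in DMEM with 10% FBS, penicillin and streptomycin at 37 °C, 5% CO2. Cells seeded at 1.0 × 10³ per well and left overnight, then exposed for 48 h to compounds in DMSO at various concentrations, with DMSO as negative control. WST-8 added for 1 h at 37 °C; formazan read at 450 nm. IC50 taken as concentration giving 50% cell survival.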
`O=C1C=CC(=O)C12C(O)C=CC21Oc2cccc3cccc(c23)O1` (configuration not stated) showed a pIC50 of 5.66. With `O=C1C=C[C@@]2(C=C1Cl)OC[C@@H](c1ccc(I)cc1)O2` (mixture of isomers) the pIC50 was 6.85. `O=C1C=CC2(C=C1)OCC(c1ccc(-c3cnccc3Cl)cc1)O2` (racemic) was tested, and the pIC50 was 5.89. `O=C1C=CC2(C=C1)OCC(c1ccc(-c3cccc(Cl)c3)cc1)O2` (racemic) gave a pIC50 of 5.85. Work on `O=C1C=CC2(C=C1)OCC(c1ccc(-c3cccc(C(=O)O)c3)cc1)O2` (racemic) yielded a pIC50 of 5.51. In the case of `O=C1C=CC2(C=C1)OCC(c1ccc(-c3ccc(C(=O)O)cc3)cc1)O2` (racemic), the pIC50 was 5.77. Molecule `COC(=O)c1cccc(-c2ccc(C3COC4(C=CC(=O)C=C4)O3)cc2)c1` (racemic) has a pIC50 of 5.82. For `COC(=O)c1ccc(-c2ccc(C3COC4(C=CC(=O)C=C4)O3)cc2)cc1` (racemic), the pIC50 was 5.59. Work on `CCCOC(=O)c1cccc(-c2ccc(C3COC4(C=CC(=O)C=C4)O3)cc2)c1` (racemic) yielded a pIC50 of 6.10. `CCCOC(=O)c1ccc(-c2ccc(C3COC4(C=CC(=O)C=C4)O3)cc2)cc1` (racemic) was tested, and the pIC50 was 6.09. Work on `O=C1C=CC2(C=C1)OCC(c1ccc(-c3cccc(C(F)(F)F)c3)cc1)O2` (racemic) yielded a pIC50 of 6.10. For `O=C1C=CC2(C=C1)OCC(c1ccc(-c3ccccc3OCc3ccccc3)cc1)O2` (racemic), the pIC50 was 6.02. With `CN(C)c1ccc(-c2ccc(C3COC4(C=CC(=O)C=C4)O3)cc2)cc1` (racemic) the pIC50 was 5.46. For `CS(=O)(=O)c1ccc(-c2ccc(C3COC4(C=CC(=O)C=C4)O3)cc2)cc1` (racemic), the pIC50 was 5.77. `CC(=O)Nc1ccc(-c2ccc(C3COC4(C=CC(=O)C=C4)O3)cc2)cc1` (racemic) gave a pIC50 of 6.05. `COC(=O)c1cc(-c2ccc(C3COC4(C=CC(=O)C=C4)O3)cc2)ccc1F` (racemic) gave a pIC50 of 5.74. For `O=C1C=CC2(C=C1)OCC(c1ccc(-c3cccnc3)cc1)O2` (racemic), the pIC50 was 5.82. `O=C1C=CC2(C=C1)OCC(c1ccc(-c3ccncc3)cc1)O2` (racemic) showed a pIC50 of 5.35. In the case of `O=C1C=CC2(C=C1)OCC(c1ccc(-c3cncnc3)cc1)O2` (racemic), the pIC50 was 5.49. For `O=C1C=CC2(C=C1)OCC(c1ccc(-c3ccoc3)cc1)O2` (racemic), the pIC50 was 5.60. With `O=C1C=CC2(C=C1)OCC(c1ccc(-c3ccsc3)cc1)O2` (racemic) the pIC50 was 5.60. `O=C1C=CC2(C=C1)OCC(c1ccc(-c3cnc4ccccc4c3)cc1)O2` (racemic) showed a pIC50 of 6.10. `O=C1C=C[C@@]2(C=C1Cl)OC[C@@H](c1ccc(-c3cccnc3)cc1)O2` (racemic) gave a pIC50 of 5.03. For `O=C1C=C[C@@]2(C=C1Cl)OC[C@@H](c1ccc(-c3ccncc3)cc1)O2` (racemic), the pIC50 was 5.64. Work on `O=C1C=C[C@@]2(C=C1Cl)OC[C@@H](c1ccc(-c3cncnc3)cc1)O2` (racemic) yielded a pIC50 of 5.34. `O=C1C=C[C@@]2(C=C1Cl)OC[C@@H](c1ccc(-c3cnc4ccccc4c3)cc1)O2` (racemic) showed a pIC50 of 5.57. `O=C1C=CC2(C=C1)OCC(c1ccc(Br)cc1)O2` (racemic) gave a pIC50 of 5.62. `O=C1C=CC2(C=C1)OCC(c1cccc(I)c1)O2` (racemic) was tested, and the pIC50 was 5.80. `O=C1C=CC2(C=C1)OCC(c1ccc(I)cc1)O2` (racemic) was tested, and the pIC50 was 5.96. For `O=C1C=CC2(C=C1)OCC(c1cccc(-c3ccccc3)c1)O2` (racemic), the pIC50 was 5.85. With `O=C1C=CC2(C=C1)OCC(c1cccc(-c3cccc(F)c3)c1)O2` (racemic) the pIC50 was 5.80. Work on `O=C1C=CC2(C=C1)OCC(c1cccc(-c3ccc(F)cc3)c1)O2` (racemic) yielded a pIC50 of 6.17. For `O=C1C=CC2(C=C1)OCC(c1cccc(-c3cccc(Cl)c3)c1)O2` (racemic), the pIC50 was 5.74. For `O=C1C=CC2(C=C1)OCC(c1cccc(-c3ccc(Cl)cc3)c1)O2` (racemic), the pIC50 was 6.07. `CS(=O)(=O)c1ccc(-c2cccc(C3COC4(C=CC(=O)C=C4)O3)c2)cc1` (racemic) showed a pIC50 of 6.10. In the case of `CC(=O)Nc1ccc(-c2cccc(C3COC4(C=CC(=O)C=C4)O3)c2)cc1` (racemic), the pIC50 was 6.06. In the case of `O=C1C=CC2(C=C1)OCC(c1cccc(-c3cnccc3Cl)c1)O2` (racemic), the pIC50 was 5.77. In the case of `O=C1C=CC2(C=C1)OCC(c1cccc(-c3ccco3)c1)O2` (racemic), the pIC50 was 5.49. With `O=C1C=CC2(C=C1)OCC(c1cccc(-c3ccsc3)c1)O2` (racemic) the pIC50 was 6.04. Molecule `O=C1C=CC2(C=C1)OCC(c1cccc(-c3cccc4ccccc34)c1)O2` (racemic) has a pIC50 of 5.89. Molecule `O=C1C=CC2(C=C1)OCC(c1cccc(-c3ccc4ccccc4c3)c1)O2` (racemic) has a pIC50 of 5.89. With `O=C1C=CC2(C=C1)OCC(c1cccc(-c3cnc4ccccc4c3)c1)O2` (racemic) the pIC50 was 5.62. In the case of `O=C1C=CC2(C=C1Cl)OCC(c1ccc(Cl)cc1)O2` (racemic; form 2), the pIC50 was 5.57. `O=C1C=CC2(C=C1Cl)OCC(c1cccc(I)c1)O2` (racemic; form 2) gave a pIC50 of 5.80. `O=C1C=C[C@]2(C=C1Cl)OC[C@@H](c1ccc(I)cc1)O2` (relative stereo) was tested, and the pIC50 was 5.62. In the case of `O=C1C=CC2(C=C1Cl)OCC(c1cccc(Br)c1)O2` (stereo in doubt), the pIC50 was 6.21.

Same assay, conditions: hela
Molecule `O=C1C=CC2(C=C1Cl)OCC(c1ccc(Br)cc1)O2` (mixture of isomers) has a pIC50 of 5.35. `O=C1C=CC2(C=C1Cl)OCC(c1cccc(Br)c1)O2` (racemic) gave a pIC50 of 6.19. With `O=C1C=CC2(C=C1Cl)OCC(c1ccc(Cl)cc1)O2` (racemic; form 1) the pIC50 was 5.54. `O=C1C=CC2(C=C1Cl)OCC(c1cccc(I)c1)O2` (racemic; form 1) was tested, and the pIC50 was 5.82. `O=C1C=CC2(C=C1Cl)OCC(c1ccc(Br)cc1)O2` (stereo in doubt) showed a pIC50 of 5.68.
